Test results: ChEMBL document CHEMBL1140698, “Design, synthesis, and anti-inflammatory properties of orally active 4-(phenylamino)-pyrrolo[2,1-f][1,2,4]triazine p38alpha mitogen-activated protein kinase inhibitors” (J Med Chem, 2008)

Legend:
[1] = Clearance in mouse at 5 mg/kg, iv or 10 mg/kg, po; assay type: ADME, organism-based; conditions: in vivo
Summary of the method: (§1)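 Mice dosed at 5 mg/kg i.v. or 10 mg/kg p.o., 3 mice per group. Values given as average ± SEM.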

[2] = Mean residence time in mouse at 5 mg/kg, iv or 10 mg/kg, po; assay type: ADME, organism-based; conditions: in vivo; summary of the method: as §1
[3] = Metabolic stability in rat liver microsome after 10 mins; assay type: ADME; conditions: liver microsomes, read-out: Stability
Summary of the method: (§2)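 Rat or pooled human (10 donors) liver microsomes at about 1 mg/mL protein, 1 mM NADPH, 56 mM potassium phosphate pH 7.4, compound 3 µM final, 37 °C. Quenched with acetonitrile and parent drug quantified by LC/MS/MS. Percent parent remaining at 10 min, n = 1.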

[4] = AUC (0 to 4 hrs) in rat at 10 mg/kg, po; assay type: ADME, organism-based; design: time < 4 hr, dose 10 mg/kg, route oral; conditions: plasma
Summary of the method: (§3)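 Rats given a single oral 10 mg/kg dose in 9/0.5/0.5 water/EtOH/Tween 80. Plasma drug level measured at 0.5 h and AUC0-4h calculated, each as the average of 2 rats.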

[5] = Half life in mouse at 5 mg/kg, iv or 10 mg/kg, po; assay type: ADME, organism-based; conditions: in vivo; summary of the method: as §1
Caco-2 = assay: Intrinsic permeability across human Caco-2 cells; assay type: ADME, cell-based
[6] = Metabolic stability in human liver microsome after 10 mins; assay type: ADME; conditions: liver microsomes, read-out: Stability; summary of the method: as §2
[7] = Drug level in rat plasma at 10 mg/kg, po after 0.5 hrs; assay type: ADME, organism-based; design: dose 10 mg/kg, route oral; summary of the method: as §3
[8] = Volume of distribution at steady state in mouse 5 mg/kg, iv or 10 mg/kg, po; assay type: ADME, organism-based; conditions: in vivo, read-out: Vdss; summary of the method: as §1
[9] = AUC (0 to 8 hrs) in mouse 5 mg/kg, iv or 10 mg/kg, po; assay type: ADME, organism-based; conditions: plasma; summary of the method: as §1
[10] = Cmax in mouse at 5 mg/kg, iv or 10 mg/kg, po; assay type: ADME, organism-based; conditions: in vivo; summary of the method: as §1
[11] = Bioavailability in mouse at 10 mg/kg, po; assay type: ADME, organism-based; conditions: in vivo; summary of the method: as §1
[12] = Tmax in mouse at 5 mg/kg, iv or 10 mg/kg, po; assay type: ADME, organism-based; conditions: in vivo; summary of the method: as §1

clearance [1] [mL/min/kg]	MRT [2] [h]	remaining at 10 min [3] [%]	AUC(0-t) at 4 h [4] [µM·h]	half-life [5] [h]	Papp (Caco-2) [×10⁻⁶ cm/s]	remaining at 10 min [6] [%]	concentration at 0.5 h [7] [µM]	Vd [8] [L/kg]	AUC(0-t) [9] [µM·h]	Cmax [10] [µM]	bioavailability [11] [%]	Tmax [12] [h]	SMILES
			3.7				3.8						CONC(=O)c1ccc(C)c(Nc2ncnn3cc(C(=O)NC(C)C)c(C)c23)c1
		96	9.2			62	4.3						CC[C@H](C)NC(=O)c1cn2ncnc(Nc3cc(C(=O)NOC)ccc3C)c2c1C
93	1.4	100	0.7	2.2	2	69	0.8	7.6	3.6	3.1	79	0.25	CCNC(=O)c1cn2ncnc(Nc3cc(C(=O)NOC)ccc3C)c2c1C

Second part, the molecule before the results:

SMILES	clearance [1] [mL/min/kg]	MRT [2] [h]	remaining at 10 min [3] [%]	AUC(0-t) at 4 h [4] [µM·h]	half-life [5] [h]	Papp (Caco-2) [×10⁻⁶ cm/s]	remaining at 10 min [6] [%]	concentration at 0.5 h [7] [µM]	Vd [8] [L/kg]	AUC(0-t) [9] [µM·h]	Cmax [10] [µM]	bioavailability [11] [%]	Tmax [12] [h]
CONC(=O)c1ccc(C)c(Nc2ncnn3cc(C(=O)N[C@@H](C)c4ccccc4)c(C)c23)c1	31	0.8	90	2.1	1.2	13.1	72	2.1	1.5	3.8	3.7	34	0.5
CCCNC(=O)c1cn2ncnc(Nc3cc(NC(=O)OCC)ccc3C)c2c1C				0.7				0.4					
CONC(=O)c1ccc(C)c(Nc2ncnn3cc(C(=O)NCc4ccccn4)c(C)c23)c1				2.8				3.4					
CCCNC(=O)c1cn2ncnc(Nc3cc(C(=O)NOC)ccc3C)c2c1C	28	1	82	2.1	2.5	5.8	83	6.6	1.6	13	18	97	0.25
